In the library only some 2.6% were active in any assay of this set; here they are far more common.
KCC2 mod = modulators of human KCC2 chloride dependent transport. B-score of Tl+ flux slope (higher = more flux/activation; lower = inhibition) at 10 µM. KCC2 cells, thallium flux FluoZin-2 fluorescence. 190,000 tested, 2.2% active. AID 1456. Q9H2X9;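 active = thallium flux slope and its plate-corrected score both differing from the plate sample mean at a set confidence after two filtering rounds, in either direction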;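 also: slope of fluorescence scaled to starting intensity during 10 to 20 s after thallium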
CHT allo act = allosterically activates the human high affinity choline transporter. Q9GZV3. CHT-expressing cells, membrane potential dye, choline EC20; stronger effect = higher value; LV-AA mutant CHT in HEK293 cells. B-score at 10 µM. 310,000 tested, 0.49% active. AID 488977;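 active = initial fluorescence not abnormally high and integrated response B-score, plate-corrected, over 3 SD above library mean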
Target sequence (Q9GZV3 whole entry, looked up): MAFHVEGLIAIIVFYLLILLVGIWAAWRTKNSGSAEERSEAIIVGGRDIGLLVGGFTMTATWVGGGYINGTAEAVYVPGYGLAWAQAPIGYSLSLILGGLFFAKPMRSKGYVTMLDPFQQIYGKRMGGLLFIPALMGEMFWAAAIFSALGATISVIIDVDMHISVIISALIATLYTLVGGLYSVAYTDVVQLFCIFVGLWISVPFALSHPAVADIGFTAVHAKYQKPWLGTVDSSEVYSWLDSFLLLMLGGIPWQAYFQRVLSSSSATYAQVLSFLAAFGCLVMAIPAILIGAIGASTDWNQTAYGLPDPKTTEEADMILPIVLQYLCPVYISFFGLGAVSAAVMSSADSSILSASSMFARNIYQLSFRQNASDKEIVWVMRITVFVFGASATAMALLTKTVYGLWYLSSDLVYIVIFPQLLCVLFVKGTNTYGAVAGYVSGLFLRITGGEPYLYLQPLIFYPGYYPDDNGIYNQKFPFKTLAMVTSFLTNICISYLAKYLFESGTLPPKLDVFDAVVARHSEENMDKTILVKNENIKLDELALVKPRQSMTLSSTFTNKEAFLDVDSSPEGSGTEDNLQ
Rad51 HR inh = Rad51 (human) homologous recombination inhibition; Q06609; hRad51 DNA strand exchange, fluorescence dequenching; inhibition, % at 10 µM; 200,000 tested, 0.085% active; AID 1385;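 active = inhibition above 40% at the single screening dose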
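Test system – preformed human Rad51 ssDNA filaments · Reagent – Donor/quencher-labelled 47-bp dsDNA substrate · Incubation – 37 °C 15-min filament assembly, 30-min compound preincubation, 15-min exchange · Signal – FRET fluorescence dequenching, excitation 485 nm, emission 520 nm · Read-out – percent inhibition from fluorescence, normalised to plate control and blank means · Benchmarks – plate control and blank wells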
CHT inh = inhibitors of human choline transporter CHT. Q9GZV3. CHT-expressing cells, membrane potential dye, choline response; stronger effect = lower value. B-score at 10 µM. 310,000 tested, 0.86% active. AID 488975;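 active = B-score over 3 SD under the library average, and starting fluorescence ratio not unusually high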;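 also: choline stimulus applied at its EC90 after an EC20 pre-addition; B-score computed on integrated fluorescence ratio after choline addition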
CHT inh conf = human CHT inhibition, confirmatory screen | CHT-expressing cells, choline membrane potential dye; LV-to-AA substituted CHT, HEK293 cells | 2,400 tested, 70% active | AID 493221 | CHT activity remaining % of control (stronger effect = lower value), % at 10 µM | shares compounds with CHT inh;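 active = choline transporter activity left, mean of duplicates at 10 µM, below buffer-only control mean minus 3 SD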;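 also: depolarization triggered by choline at its EC90 following an EC20 pre-addition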
HEK293 MPD ctr = CHT inhibitor counter-screen hit in parental HEK293 cells | shares compounds with CHT inh | membrane potential dye, choline response; active = decrease or increase beyond buffer ±3SD | membrane potential ratio readout (active if shifted either direction beyond buffer ±3SD; no single direction) at 10 µM | 2,400 tested, 4% active | AID 493222;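 also: parental cells lack the transporter so any hit is non-specific; ratio is peak minus trough fluorescence over baseline after EC90 choline challenge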
Large screens that a line does not name were inactive (follow-up assays come after a bar, where shown).

CCOc1cc2[nH]c(=S)n(C3CCN(Cc4ccccc4)CC3)c(=O)c2cc1OCC	CHT inh -5.8 | CHT inh conf inactive | HEK293 MPD ctr inactive
Cc1n[nH]c(C)c1CCCCOc1ccccc1[N+](=O)[O-]	CHT inh -5.5 (no result: KCC2 mod, Rad51 HR inh) | CHT inh conf 52% | HEK293 MPD ctr inactive
O=C(CN1C(=O)/C(=C\c2ccc(F)cc2)Oc2ccccc21)NCc1ccco1	none
COc1cc(NC(=O)c2csc(-c3ccncc3)n2)cc(C(=O)Nc2cccc(C(F)(F)F)c2)c1	CHT inh -8.6 | CHT inh conf 26% | HEK293 MPD ctr inactive
COc1ccc(C)cc1Nc1nc(N)c2ccccc2n1	CHT inh -13 (no result: KCC2 mod, Rad51 HR inh) | CHT inh conf 41% | HEK293 MPD ctr inactive
CCn1nc(C)cc1-c1nnc(Sc2ncc([N+](=O)[O-])s2)n1C	CHT inh -6 (no result: KCC2 mod, Rad51 HR inh) | CHT inh conf 45% | HEK293 MPD ctr inactive
COc1cccc(C(=O)C(C#N)=C(SC)SC)c1	CHT inh -5.8 | CHT inh conf 36% | HEK293 MPD ctr inactive
COc1ccc(OCc2cccc(C(=O)Nn3cc([N+](=O)[O-])cn3)c2)cc1	CHT inh -7.1 | CHT inh conf 69% | HEK293 MPD ctr inactive
O=[N+]([O-])c1ccccc1S(=O)(=O)NC1CCCC1	none
Cc1ccc(C)c(Cn2c3ccccc3c3cnn(CC(=O)NCCCN4CCCCC4)c(=O)c32)c1	none (no result: KCC2 mod, Rad51 HR inh)
CC1=C/C(=N\OS(=O)(=O)c2ccccc2)C(C(C)C)=CC1=O	none (no result: Rad51 HR inh)
CC(=O)N1c2ccc(S(=O)(=O)N(C)CC(=O)NC(C)c3ccccc3)cc2CC1C (stereo unspecified)	none (no result: KCC2 mod, Rad51 HR inh)
O=C(COc1ccccc1Cl)Nc1ccccc1C(=O)N1CCCCC1	none (no result: KCC2 mod, Rad51 HR inh)
O=S(=O)(Nc1nc2ccccc2nc1NCC1CCCO1)c1ccccc1 (stereo unspecified)	none (no result: Rad51 HR inh)
O=C(Nc1ccccc1)c1ccc(=O)n(Cc2ccc(F)c(F)c2)c1	CHT inh -6.4 (no result: KCC2 mod) | CHT inh conf inactive | HEK293 MPD ctr inactive
Cc1nc(Nc2ccc(Cl)c(Cl)c2)sc1C(=O)Nc1ccccc1	none
CCC1(C)Cc2c(sc3nnn(CC(=O)Nc4ccccc4)c(=O)c23)CO1 (stereo unspecified)	none | CHT inh conf 58% | HEK293 MPD ctr inactive
CC(CNC(=O)CCC(=O)N1CCOc2ccc(Cl)cc21)c1ccccc1 (stereo unspecified)	none (no result: KCC2 mod, Rad51 HR inh)
Cc1[nH]n(-c2cccc(Cl)c2)c(=O)c1-c1ccccc1	CHT inh -6.1 (no result: KCC2 mod) | CHT inh conf 68% | HEK293 MPD ctr inactive
CSc1nccc(Nc2ccccc2)c1C#N	none (no result: KCC2 mod)
C=C[C@]1(C)C=C2CCC3[C@](C)(CCC[C@@]3(C)C(=O)O)C2CC1 (stereo partly specified)	none (no result: KCC2 mod, Rad51 HR inh)
Cc1ccc(-c2csc3ncnc(-n4nnc5ccccc54)c23)cc1	CHT inh -7.5 | CHT inh conf 63% | HEK293 MPD ctr inactive
C=CCNC(=O)/C(=C\c1ccc([N+](=O)[O-])cc1)NC(C)=O	CHT inh -7.6 (no result: Rad51 HR inh) | CHT inh conf inactive | HEK293 MPD ctr inactive
c1ccc(-c2ccccc2OCc2nnc3n2CCC3)cc1	CHT inh -5.3 (no result: Rad51 HR inh) | CHT inh conf 60% | HEK293 MPD ctr inactive
NC(=O)c1c(NC(=O)CN2C(=O)NC(Cc3ccccc3)C2=O)sc2c1CCC2 (stereo unspecified)	CHT inh -6.3 | CHT inh conf 62% | HEK293 MPD ctr inactive
O=C(COC(=O)c1cccs1)Nc1nnc(-c2ccccc2)o1	none (no result: KCC2 mod, Rad51 HR inh)
C=CCNc1ncnc2c1ncn2C1OC(CO)C(O)C1O (stereo unspecified)	CHT inh -6 | CHT inh conf 41% | HEK293 MPD ctr inactive
CC(=O)NN1C(=O)c2ccc(Oc3cccc([N+](=O)[O-])c3)cc2C1=O	CHT inh -8.3 | CHT inh conf 23% | HEK293 MPD ctr inactive
COc1ccc2c(c1)cc1n2CCN=C1N	none
CC(C)c1ccccc1NC(=S)NN(Cc1ccccc1)c1ccccc1	none
COc1cc2c(cc1OC)-c1cc(N3CCCc4ccccc43)nc(=O)n1CC2	CHT inh -6.3 (no result: KCC2 mod) | CHT inh conf 70% | HEK293 MPD ctr inactive
CCN(CC)S(=O)(=O)c1cc(NC(=O)C(=O)c2c(-c3ccccc3)cc3ccccn23)ccc1C	none
CSc1ncc(C(=O)Nc2ccc(C(C)=O)cc2)c(C)n1	none (no result: KCC2 mod, Rad51 HR inh)
Cc1c(/C=N\NC(=O)c2ccc([N+](=O)[O-])cc2)cnn1C	CHT inh -7.7 (no result: Rad51 HR inh) | CHT inh conf inactive | HEK293 MPD ctr inactive
O=C(O)c1ccc(-c2nc(-c3ccccc3Cl)cs2)cc1	CHT inh -5.4 | CHT inh conf 40% | HEK293 MPD ctr inactive
O=C(O)/C=C/C(=O)N1CCN(Cc2ccc3c(c2)OCO3)CC1	none (no result: KCC2 mod, Rad51 HR inh)
O=[N+]([O-])c1ccc(/C=N/n2c(COc3ccccc3)n[nH]c2=S)cc1	none
Cc1ccc(-c2c[n+](Cc3ccc(Cl)cc3)c3n2CCC3)cc1	none
CCOc1ccc(NC(=O)CN(C)c2ccc(S(=O)(=O)N(C(C)C)C(C)C)cn2)cc1OCC	none
O=C1CSC(=S)N1/N=C/c1c(F)cccc1F	CHT inh -5.6 (no result: KCC2 mod, Rad51 HR inh) | CHT inh conf 71% | HEK293 MPD ctr inactive
O=C(Cc1cccs1)N(Cc1cccs1)C1(C(=O)NC2CCCCC2)CCCCC1	none
OC[C@H]1O[C@@H](n2cnc3c(NC4CCCC4)ncnc32)[C@H](O)[C@@H]1O	none
CN(C)c1ccc(-c2nnn(CC(=O)N3c4ccccc4CCc4ccccc43)n2)cc1	CHT inh -7.2 | CHT inh conf inactive | HEK293 MPD ctr inactive
O=C(NC(=O)N1CCN(C(c2ccccc2)c2ccccc2)CC1)c1ccccc1	none
c1cn(C23CC4CC(CC(C4)C2)C3)cn1	CHT inh -14 | CHT inh conf -3.7% | HEK293 MPD ctr inactive
CSC(SC)=C(C#N)C(=O)c1ccccc1	CHT inh -5 | CHT inh conf 37% | HEK293 MPD ctr inactive
Cc1c([N+](=O)[O-])cc(C(=O)Nc2ccc(NC(=O)c3ccco3)cc2)cc1[N+](=O)[O-]	none (no result: KCC2 mod, Rad51 HR inh)
COc1ccc(N(C(=O)c2cccnc2)S(=O)(=O)c2ccc(F)cc2)cc1	none (no result: KCC2 mod, Rad51 HR inh)
COc1ccc(CCN(C)C(=O)c2ccc(COc3ccccc3)o2)cc1OC	CHT inh -6.9 (no result: KCC2 mod, Rad51 HR inh) | CHT inh conf 55% | HEK293 MPD ctr inactive
CCN(CC)S(=O)(=O)c1ccc(/C=C/C(=O)NC2CCCCC2)cc1	CHT inh -7.1 (no result: KCC2 mod, Rad51 HR inh) | CHT inh conf 46% | HEK293 MPD ctr inactive
Cc1ccc(NCC(=O)N/N=C/c2cc(O)ccc2[N+](=O)[O-])cc1	none
CCc1ccc(Nc2nnc(SCC(=O)Nc3cccnc3Cl)s2)cc1	none
COCCNC(=S)N/N=C(\C)c1ccc(OC)cc1	none
O=S(=O)(NCC1CCCO1)c1ccc(Oc2ccccc2)cc1 (stereo unspecified)	CHT inh -5.6 | CHT inh conf inactive | HEK293 MPD ctr inactive

Compound activity deposited in PubChem BioAssay by several laboratories.
